Tests used:
[1] = species on record: Rattus norvegicus; assay: Antispasmodic activity was calculated as molar concentration of antagonist that inhibited 50% of a standard contraction response from isolated rat ileum preparation; format: functional; details: read-out: ID50 (the source's name)
[2] = species on record: Rattus norvegicus; assay: Relative potency with respect to (+/-)-3-Hydroxy-2-methyl-2-phenyl-propionic acid 2-diethylamino-ethyl ester in isolated rat ileum preparation; format: functional
[3] = species on record: Rattus norvegicus; assay: Antispasmodic activity calculated as ability of compound to block ACh-induced contractions of the ileum and expressed as pA2; format: functional, organism-based; details: for Kb: Rattus norvegicus, Ileum, read-out: pA2 (converted)
Outline: (§1)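 Ileum from overnight-fasted rats killed by cervical dislocation, suspended in aerated Tyrode solution and recorded via force-displacement transducer. Contractions measured across increasing ACh concentrations, then ACh responses with antagonist present. pA2 derived by the Ariens–van Rossum method as the mean from linear regression of two or more experiments at four or more dose levels. ID50 is the molar antagonist concentration inhibiting 50% of a standard contraction.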

[4] = species on record: Rattus norvegicus; assay: Antispasmodic activity was measured as percent reduction in rat ileum contraction against 300 ug/mL barium chloride 3 ug/mL (6.4X 10E-6 uM); format: functional
Outline: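 Rat ileum strips in a tissue bath were contracted with a standard BaCl2 dose (300 μg/mL), chosen from a preliminary dose-response, then washed back to baseline. Test compound was added and equilibrated for 10 min. Without washout, the same BaCl2 dose was given again. Percent inhibition was taken from the contraction before versus after compound.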

[5] = system: ileum (Cavia porcellus); assay: Antispasmodic activity was calculated as molar concentration of antagonist that inhibited 50% of a standard contraction response from isolated guinea pig ileum preparation; details: read-out: ID50 (the source's name)
[6] = species on record: Cavia porcellus; assay: Antispasmodic activity was determined from isolated guinea pig ileum preparation
[7] = species on record: Rattus norvegicus; assay: Antispasmodic activity was calculated according to Ariens and van Rossum from isolated rat ileum preparations; format: functional; details: read-out: pA2 (converted); outline: as §1
[8] = species on record: Cavia porcellus; assay: Ability to inhibit 50% standard contraction response of the guinea pig ileal tissue was measured with increasing concentrations of Acetylcholine (ACh) in the tissue bath; format: functional
[9] = species on record: Rattus norvegicus; assay: (§2) Antispasmodic activity was measured as uM); format: functional
[10] = species on record: Rattus norvegicus; assay: as §2; format: functional; remark: listed apart in the source
[11] = species on record: Rattus norvegicus; assay: as §2; format: functional; remark: listed apart in the source
[12] = species on record: Cavia porcellus; assay: Ability to inhibit 50% standard contraction response of the guinea pig ileal tissue was measured with increasing concentrations of Acetylcholine (ACh) in the tissue bath
[13] = species on record: Rattus norvegicus; assay: Antispasmodic activity was measured as percent reduction in rat ileum contraction against 300 ug/mL barium chloride 0.5 ug/mL (1.5 X 10E-6 uM); format: functional
Outline: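 Ileum strips from overnight-fasted rats killed by cervical dislocation, held in a tissue bath with force-displacement transducer recording. BaCl2 at 300 µg/mL, a standard dose set by a preliminary dose-response study, induced contraction; tissue washed back to baseline. Test agent equilibrated 10 min, then the same BaCl2 dose was added without washout. Percent inhibition was taken from contraction before versus after agent.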

Structure (SMILES) | IC50 ([1]; Rattus norvegicus, Ileum) [nM] | IC50 [1] [nM] | Relative potency [2] | Kb [3] [nM] | pA2 [3] | further results
CCN(CC)CCOC(=O)C(C)(CI)c1ccccc1.Cl (stereo unspecified) | 38.7 |  | 8.11 | 38.9 |  | 
CCN(CC)CCOC(=O)C(C)(COS(=O)(=O)c1ccc(C)cc1)c1ccccc1.Cl (stereo in doubt; 2a) |  | 31 | 10.13 |  | 7.51 | 
CCN(CC)CCOC(=O)C(C)(COS(=O)(=O)c1ccc(C)cc1)c1ccccc1.Cl (stereo in doubt; 2b) |  | 172 | 1.83 |  | 6.77 | 
CCN(CC)CCOC(=O)C(C)(COS(=O)(=O)c1ccc(C)cc1)c1ccccc1.Cl (racemic) |  | 38.9 | 8.07 |  | 7.41 | Inhibition [4]: 33%
CCN(CC)CCOC(=O)C(C)(COC(C)=O)c1ccccc1.Cl (stereo unspecified) |  |  | 0.8 |  |  | IC50 [5]: 394 nM
CCN(CC)CCOC(=O)C(C)(CO)c1ccccc1.Cl (single isomer, unassigned; (-)) |  | 16.3 | 19.26 |  |  | Log K [6]: 7.996; Kb [7]: 16.2 nM
CCN(CC)CCOC(=O)C(C)(CBr)c1ccccc1.Cl (stereo unspecified) | 127 |  | 2.47 | 126 |  | 
CN1[C@@H]2CC[C@H]1C[C@@H](OC(=O)C(CO)c1ccccc1)C2 (stereo partly specified) [ATROPINE] |  |  |  |  |  | Inhibition [13]: 5.9%

More lines, main results first:

IC50 ([1]; Rattus norvegicus, Ileum) [nM] | IC50 [1] [nM] | Structure (SMILES) | Relative potency [2] | Kb [3] [nM] | pA2 [3] | further results
 | 1140 | CCN(CC)CCOC(=O)C(C)(CO)c1ccccc1.Cl (single isomer, unassigned; (+)) | 0.27 |  | 5.94 | Log K [6]: 6.13
301 |  | CCN(CC)CCOC(=O)C(C)(CF)c1ccccc1.Cl (stereo unspecified) | 1.04 | 302 |  | ID50 [8]: 411 nM; Inhibition [9]: 24%; Inhibition [10]: 35.7%; Inhibition [11]: 15.7%
554 |  | CCN(CC)CCOC(=O)C(C)(CCl)c1ccccc1.Cl (stereo unspecified) | 0.57 | 550 |  | ID50 [12]: 1170 nM
 | 314 | CCN(CC)CCOC(=O)C(C)(CO)c1ccccc1.Cl (racemic) |  |  | 6.5 | ID50 [8]: 483 nM
